Measured values published in ChEMBL document CHEMBL5380787, “Optimized M24B Aminopeptidase Inhibitors for CARD8 Inflammasome Activation” (J Med Chem, 2023).
Activity calls are given as the source filed them. The calls are words filed in the database; no cut-off is given here.

What was measured:
[1] = Stability of the compound in human MV4-11 cells assessed as esterase-mediated hydrolysis by LC-MS analysis; format: ADME, cell-based
Procedure, shortened: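 Compound was incubated in conditioned medium from MV4;11 cells for 24 h at 37 °C, and LC/MS then measured intact ester remaining and the de-esterified free acid. n = 3, mean ± SEM.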

[2] = target: T1, Xaa-Pro dipeptidase (Homo sapiens) (UniProt P12955); assay: (§1) Inhibition of recombinant human PEPD using Ala-Pro as substrate assessed as alanine release by measuring increase in fluorescense signal by fluorescence based analysis
T1 sequence (whole entry): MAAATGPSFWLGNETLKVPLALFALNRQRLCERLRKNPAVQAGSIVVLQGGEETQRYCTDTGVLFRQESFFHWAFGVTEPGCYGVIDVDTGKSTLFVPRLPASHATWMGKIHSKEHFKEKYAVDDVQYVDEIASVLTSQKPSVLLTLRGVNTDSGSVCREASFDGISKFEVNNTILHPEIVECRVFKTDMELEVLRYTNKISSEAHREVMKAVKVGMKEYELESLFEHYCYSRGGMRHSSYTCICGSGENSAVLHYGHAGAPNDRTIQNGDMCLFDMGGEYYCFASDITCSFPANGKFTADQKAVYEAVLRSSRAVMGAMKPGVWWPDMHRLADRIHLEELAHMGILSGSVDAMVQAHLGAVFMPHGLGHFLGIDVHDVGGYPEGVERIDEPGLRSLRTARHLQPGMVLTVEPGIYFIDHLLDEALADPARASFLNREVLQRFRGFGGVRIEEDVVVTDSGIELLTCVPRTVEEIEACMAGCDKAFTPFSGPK

Xaa-Pro aminopeptidase 1 [3] = target: T2, Xaa-Pro aminopeptidase 1 (Homo sapiens, UniProt Q9NQW7); assay: Inhibition of 6-His tagged XPNPEP1 (unknown origin) expressed in Escherichia coli Rosetta DE3 cells using H-Lys(abz)-Pro-Pro-pNA as substrate incubated for 60 mins by fluorescence based analysis
Procedure, shortened: (§2)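 His6-tagged XPNPEP1 was expressed in E. coli Rosetta DE3 (IPTG, 16 h, 37 °C) and purified on TALON resin. Enzyme at 3.5 nM was exposed to compound, then H-Lys(abz)-Pro-Pro-pNA was added at 100 μM final. Fluorescence (Ex/Em 320/410) was followed for 60 min. Single-point inhibition used 20 μM; IC50 as mean ± SEM of three biological replicates.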

MV4-11 [4] = assay: Cytotoxicity against human MV4-11 cells assessed as reduction in cell viability incubated for 24 hrs by celltiter-glo assay; format: functional, cell-based; conditions: MV4-11, 24 h
Procedure, shortened: (§3)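 MV4;11 cells (WT or CASP1−/−), grown in RPMI 1640 with 10% FBS at 37 °C, 5% CO2, plated 2000 cells/well, dosed by pintool across 100 μM to 15.2 nM in three-fold steps for 24 h. Viability by CellTiter-Glo luminescence after 2 min shaking and 10 min at 25 °C. IC50 as mean ± SEM of three biological replicates.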

Xaa-Pro dipeptidase = target: T3, Xaa-Pro dipeptidase (Homo sapiens, UniProt P12955); assay: as §1
T3 sequence (P12955 whole entry): T1 sequence (whole entry)

[5] = Stability of the compound in human MV4-11 cells assessed as esterase-mediated hydrolysis measured after 8 hrs by LC-MS analysis; format: ADME, cell-based; conditions: mv4-11, 8 h
MV4-11 [6] = assay: Cytotoxicity against CASP1 knockout human MV4-11 cells assessed as reduction in cell viability incubated for 24 hrs by celltiter-glo assay; format: functional, cell-based; conditions: MV4-11, 24 h; procedure, shortened: as §3
OCI-AML2 [7] = assay: Cytotoxicity against human OCI-AML2 cells assessed as reduction in cell viability at 1 uM incubated for 24 hrs by celltiter-glo assay relative to control; format: functional
Procedure, shortened: (§4)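 Single-dose viability screen. MV4;11 or OCI-AML2 cells at 2000 cells/well were exposed to 1 μM compound for 24 h. Viability was read by CellTiter-Glo luminescence and expressed as percent inhibition. Values are means of three biological replicates.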

[8] = target: T1, Xaa-Pro dipeptidase (Homo sapiens); assay: Inhibition of recombinant human PEPD using Ala-Pro as substrate assessed as alanine release by measuring increase in fluorescense signal at 1 uM by fluorescence based analysis relative to control
Procedure, shortened: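 Recombinant human PEPD at 50 nM was incubated with Ala-Pro at 40 μM final and compound. Released alanine was detected by coupled alanine transaminase/pyruvate oxidase conversion to H2O2 and resorufin fluorescence (Ex/Em 535/587 nm) at 25 °C.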

MV4-11 [9] = assay: Cytotoxicity against human MV4-11 cells assessed as reduction in cell viability at 1 uM incubated for 24 hrs by celltiter-glo assay relative to control; format: functional; procedure, shortened: as §4
Xaa-Pro aminopeptidase 1 [10] = target: T2, Xaa-Pro aminopeptidase 1; assay: Inhibition of 6-His tagged XPNPEP1 (unknown origin) expressed in Escherichia coli Rosetta DE3 cells using H-Lys(abz)-Pro-Pro-pNA as substrate at 20 uM incubated for 60 mins by fluorescence based analysis relative to control; procedure, shortened: as §2
[11] = Stability in human MV4-11 cells assessed as retention time of parent compound incubated for 24 hrs by LC/MS analysis; format: ADME, cell-based; conditions: mv4-11, 24 h
Procedure, shortened: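 Compound was held in MV4;11 conditioned medium for 24 h at 37 °C, then LC/MS was run, recording the retention times of the parent ester and its free acid.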

MV4-11 [12] = assay: Cytotoxicity against human MV4-11 cells assessed as reduction in cell viability at 0.015 to 100 uM incubated for 24 hrs by celltiter-glo assay; format: functional; conditions: dose 0.015-100 µM; procedure, shortened: as §3
MV4-11 [13] = assay: Cytotoxicity against CASP1 knockout human MV4-11 cells assessed as reduction in cell viability at 0.015 to 100 uM incubated for 24 hrs by celltiter-glo assay; format: functional; conditions: dose 0.015-100 µM; procedure, shortened: as §3
OCI-AML2 [14] = assay: Induction of cell death in human OCI-AML2 cells assessed as increase in PI uptake at 6.25 uM incubated for 6 hrs by PI staining based fluorescence analysis; format: functional
Procedure, shortened: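 PI flux assay. 2 × 10^4 MV4;11 (WT, CARD8−/− or CASP1−/−) or OCI-AML2 cells in RPMI were given compound at 6.25 μM plus PI at 10 μM final. Fluorescence (Ex/Em 535/617 nm) was read every 5 min at 37 °C for 6 h, baseline-corrected to DMSO and normalized to the maximum response. n = 3.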

RAW264.7 [15] = assay: Induction of pyroptosis in mouse RAW264.7 cells expressing NLRP1B allele 1 assessed as GSDMD clevage at 10 uM incubated for 24 hrs by immunoblot analysis; format: functional, cell-based
Procedure, shortened: (§5)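 RAW264.7 cells in DMEM with L-glutamine and 10% FBS, 5 × 10^5 cells/well, treated 24 h. LDH in supernatant measured relative to a 9% Triton X-100 lysis control. GSDMD cleavage by immunoblot of PBS-sonicated lysates with protein normalized. Mean ± SEM of three biological replicates.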

HEK-293T [16] = assay: Induction of pyroptosis in human HEK293T cells expressing CASP1 and GSDMD cotransfected with dTAG-CARD8ZUC and CARD8 FIIND S297A assessed as destabilization of DPP9-CARD8 ternary complex by measuring LDH release at 10 uM incubated for 6 hrs in presence of dTAG13; format: functional, cell-based
Procedure, shortened: (§6)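 HEK293T cells stably expressing CASP1 and GSDMD, 1.5 × 10^5 cells/well. 24 h later treated with dTAG-13 (500 nM) plus compound, DMSO as vehicle, for 6 h. Read-outs were supernatant LDH against a lysis control and GSDMD immunoblot.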

BMDM [17] = assay: Induction of pyroptosis in C57BL/6J mouse BMDM cells expressing NLRP1A and NLRP1B allele 2 assessed as GSDMD clevage at 10 uM incubated for 24 hrs by immunoblot analysis; format: functional, cell-based
Procedure, shortened: (§7)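 Bone marrow from femurs and tibias of 7–12-week-old C57BL/6J mice, red cells lysed. Cells differentiated 6 days at 37 °C in DMEM with 10% FBS and 15–20% L-cell medium, then replated. Exposure 24 h. LDH in supernatant measured relative to a 9% Triton X-100 lysis control. For GSDMD cleavage, cells sonicated in PBS, protein normalized, SDS-PAGE immunoblot.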

N/TERT-1 = assay: Cytotoxicity against immortalized human N/TERT-1 Keratinocytes expressing human NLRP1 assessed as cell death at 10 uM incubated for 24 hrs by celltiter-glo assay; format: functional, cell-based
Procedure, shortened: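 N/TERT-1 keratinocytes grown in keratinocyte serum-free medium with penicillin/streptomycin, bovine pituitary extract (25 μg/mL) and EGF (0.2 ng/mL), 37 °C, 5% CO2. Compound added by pintool to 2000 cells/well, 24 h exposure. Viability read by CellTiter-Glo luminescence after 2 min shaking and 10 min at 25 °C. Mean ± SEM of three biological replicates.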

THP-1 [18] = assay: Induction of pyroptosis in CARD8 knockout human THP-1 cells harboring dox-inducible […] E274R mutant assessed as cell death by measuring LDH release at 10 uM pretreated with doxycycline for 16 hrs followed by compound addition and measured after 6 hrs; format: functional, cell-based
Procedure, shortened: (§8)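 CARD8−/− THP-1 cells stably carrying DOX-inducible CARD8 E274R, grown in RPMI 1640 with 10% FBS, 5 × 10^5 cells/well. DOX (100 ng/mL) for 16 h or no DOX, then compound for 6 h. Supernatant LDH measured relative to a Triton X-100 lysis control. GSDMD cleavage by SDS-PAGE immunoblot of protein-normalized lysates.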

THP-1 [19] = assay: Induction of pyroptosis in CARD8 knockout human THP-1 cells harboring dox-inducible […] E274R mutant assessed as GSDMD cleavage at 10 uM pretreated with doxycycline for 16 hrs followed by compound addition and measured after 6 hrs by immunoblot analysis; format: functional, cell-based; procedure, shortened: as §8
HEK-293T [20] = assay: Induction of pyroptosis in human HEK293T cells expressing CASP1 and GSDMD cotransfected with dTAG-CARD8ZUC and CARD8 FIIND S297A assessed as destabilization of DPP9-CARD8 ternary complex by measuring GSDMD clevage at 10 uM incubated for 6 hrs in presence of dTAG13 by immunoblot analysis; format: functional, cell-based; procedure, shortened: as §6
BMDM [21] = assay: Induction of pyroptosis in C57BL/6J mouse BMDM cells expressing NLRP1A and NLRP1B allele 2 assessed as LDH release at 10 uM incubated for 24 hrs; format: functional, cell-based; procedure, shortened: as §7
RAW264.7 [22] = assay: Induction of pyroptosis in mouse RAW264.7 cells expressing NLRP1B allele 1 assessed as LDH release at 10 uM incubated for 24 hrs; format: functional, cell-based; procedure, shortened: as §5

T2 sequence (Q9NQW7 whole entry): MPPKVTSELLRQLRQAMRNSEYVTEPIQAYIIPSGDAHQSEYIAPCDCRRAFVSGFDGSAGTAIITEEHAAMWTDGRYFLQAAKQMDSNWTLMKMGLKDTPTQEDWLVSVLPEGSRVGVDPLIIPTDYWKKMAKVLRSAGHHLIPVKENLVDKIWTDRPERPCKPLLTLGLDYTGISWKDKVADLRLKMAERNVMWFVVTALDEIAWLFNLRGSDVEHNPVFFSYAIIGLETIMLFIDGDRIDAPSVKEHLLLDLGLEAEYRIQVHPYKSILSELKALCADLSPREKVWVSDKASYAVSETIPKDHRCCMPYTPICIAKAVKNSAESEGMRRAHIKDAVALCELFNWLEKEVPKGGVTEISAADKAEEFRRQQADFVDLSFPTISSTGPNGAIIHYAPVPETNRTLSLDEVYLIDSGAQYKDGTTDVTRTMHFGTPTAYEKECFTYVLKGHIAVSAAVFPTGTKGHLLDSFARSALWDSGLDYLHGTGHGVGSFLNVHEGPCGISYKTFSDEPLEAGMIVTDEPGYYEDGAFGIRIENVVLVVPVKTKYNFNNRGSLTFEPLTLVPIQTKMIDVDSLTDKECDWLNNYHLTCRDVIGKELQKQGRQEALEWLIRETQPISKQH

CC(C)C[C@@H](N)[C@H](O)C(=O)N1CCC[C@H]1C(=O)OC1CCCC1
Stability [1]: Stable | inhibition [2]: Active | inhibition (Xaa-Pro aminopeptidase 1 [3]): Active

CC(C)C[C@H](NC(=O)[C@@H]1CCCN1C(=O)[C@@H](O)[C@H](N)CC(C)C)C(=O)NCCc1ccc2cc[nH]c2c1
IC50 (MV4-11 [4]): 1.3 µM | IC50 (Xaa-Pro dipeptidase): 10 µM | IC50 (Xaa-Pro aminopeptidase 1 [3]): 2 µM

CC(C)C[C@@H](N)[C@H](O)C(=O)N1CCC[C@H]1C(=O)OC(C)(C)C
Stability [1]: Stable | Stability [5]: Unstable | inhibition [2]: Active | inhibition (Xaa-Pro aminopeptidase 1 [3]): Active

COC(=O)[C@H](C)NC(=O)[C@@H]1CCCN1C(=O)[C@@H]1CCCN1C(=O)[C@@H](O)[C@H](N)CC(C)C
IC50 (MV4-11 [6]): > 100 µM | Activity (OCI-AML2 [7]): 95% | inhibition [8]: 96% | Activity (MV4-11 [9]): 107% | inhibition (Xaa-Pro aminopeptidase 1 [10]): 23% | IC50 (MV4-11 [4]): 35 µM

CC(C)C[C@H](NC(=O)[C@@H]1CCCN1C(=O)[C@@H](O)[C@H](N)CC(C)C)C(=O)O
Retention_time [11]: 2.6 min | inhibition [2]: Active | inhibition (Xaa-Pro aminopeptidase 1 [3]): Active

COC(=O)[C@H](CC(C)C)NC(=O)[C@@H](O)[C@H](N)Cc1ccccc1 [BESTATIN METHYL ESTER]
Activity (MV4-11 [12]): 11% | Activity (MV4-11 [13]): 11% | IC50 (MV4-11 [4]): 3.9 µM | IC50 (Xaa-Pro dipeptidase): > 100 µM | IC50 (Xaa-Pro aminopeptidase 1 [3]): 298 µM

CC(C)C[C@H](NC(=O)[C@@H]1CCCN1C(=O)[C@@H](O)[C@H](N)CC(C)C)C(=O)NCCc1ccccc1
Retention_time [11]: 3.24 min | IC50 (MV4-11 [4]): 0.84 µM

COC(=O)[C@@H](NC(=O)[C@@H]1CCCN1C(=O)[C@@H](O)[C@H](N)CC(C)C)C(C)C
IC50 (MV4-11 [6]): > 20 µM | Activity (OCI-AML2 [7]): 32% | inhibition [8]: 42% | Activity (MV4-11 [9]): 59% | inhibition (Xaa-Pro aminopeptidase 1 [10]): 65% | IC50 (MV4-11 [4]): 0.45 µM | Activity (OCI-AML2 [14]): Active

CC(C)[C@H](N)C(=O)N1CCC[C@H]1B(O)O
Activity (RAW264.7 [15]): Active | Activity (HEK-293T [16]): Active | Activity (BMDM [17]): Active | Activity (N/TERT-1): Active | Activity (THP-1 [18]): inactive | Activity (THP-1 [19]): inactive | Activity (HEK-293T [20]): Active | Activity (BMDM [21]): Active | Activity (RAW264.7 [22]): Active

COC(=O)[C@H](Cc1ccccc1)NC(=O)[C@@H]1CCCN1C(=O)[C@@H](O)[C@H](N)CC(C)C
IC50 (MV4-11 [6]): > 20 µM | Activity (OCI-AML2 [7]): 42% | inhibition [8]: 43% | Activity (MV4-11 [9]): 72% | inhibition (Xaa-Pro aminopeptidase 1 [10]): 81% | IC50 (MV4-11 [4]): 0.66 µM

CC[C@H](C)[C@H](NC(=O)[C@@H]1CCCN1C(=O)[C@@H](O)[C@H](N)CC(C)C)C(=O)OC
IC50 (MV4-11 [6]): > 20 µM | Activity (OCI-AML2 [7]): 42% | inhibition [8]: 48% | Activity (MV4-11 [9]): 56% | inhibition (Xaa-Pro aminopeptidase 1 [10]): 68% | IC50 (MV4-11 [4]): 0.6 µM
